# Reference: PubChem BioAssay AID1040 (The Scripps Research Institute Molecular Screening Center, 2008)
# Screen size: about 200,000 compounds; about 2,000 (1%) were called active. The list comes from a sample in which actives are over-represented; it also holds similar structures and randomly drawn compounds. Values without a mark were called inactive.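 How the source made its calls: active means inhibition above the campaign mean inhibition of all tested compounds plus 3 SD (cut at about 20% in these data); inactive means the rest.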
# Target: Neuropeptide Y receptor type 1 (Homo sapiens) (UniProt P25929)
# Assay: NPY-Y1 receptor antagonists, primary screen, cell-based (AID 1040);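 further: 0% = DMSO wells given NPY plus isoproterenol and 100% = isoproterenol alone without NPY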
# Details: HEK293-CNG Y1 cells, membrane potential fluorescence; at 3.6 µM; stronger effect = higher value; NPY at EC95, then isoproterenol
# Summary of the method: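 Assay system: HEK293 Y1/CNG channel cell line; Doses: single compound dose of 3.6 µM, 0.4% DMSO; Timing: dye 3 h, compound 60 min room temperature, stimulation 45 min; Technique: Membrane-potential fluorescent dye readout; Measure: % inhibition of NPY effect.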
# Sequence of Neuropeptide Y receptor type 1 (Homo sapiens) (P25929 whole entry, looked up): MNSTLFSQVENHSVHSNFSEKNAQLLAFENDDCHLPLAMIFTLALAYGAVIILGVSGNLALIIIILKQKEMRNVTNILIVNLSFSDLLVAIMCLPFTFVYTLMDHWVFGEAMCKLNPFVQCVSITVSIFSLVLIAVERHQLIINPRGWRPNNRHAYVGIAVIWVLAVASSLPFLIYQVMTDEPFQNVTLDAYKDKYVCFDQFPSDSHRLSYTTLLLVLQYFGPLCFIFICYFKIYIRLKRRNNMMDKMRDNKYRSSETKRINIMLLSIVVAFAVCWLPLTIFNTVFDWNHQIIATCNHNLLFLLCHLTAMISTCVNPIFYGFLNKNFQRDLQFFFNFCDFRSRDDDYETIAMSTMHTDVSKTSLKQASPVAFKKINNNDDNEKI
row,Structure (SMILES),inhibition
1,O=S(=O)(Cc1ccccc1)c1nc2ccccc2n1Cc1ccccn1,-1.06%
2,Cc1ccc(OCC(=O)Nc2cccc3c2CCCC3)cc1C,21.6% (active)
3,Cc1ccc(O)c(CCc2ccccc2)n1,1.07%
4,CCOC(=O)c1c(NC(=O)C2CC=CCC2C(=O)O)sc(C)c1CC (stereo unspecified),6.42%
5,Cc1noc(C)c1C(=O)N(CC(=O)NC1CCCC1)Cc1ccccc1F,1.99%
6,N#Cc1ccc(N2Cc3ccccc3/C2=N/C(=O)Nc2ccc(Cl)cc2)cc1,-0.16%
7,CC(Oc1ccc(Cl)cc1)C(=O)OCC(=O)Nc1ncc(Cl)cc1Cl (stereo unspecified),2.64%
8,O=C(COC(=O)c1cnc(Cl)c(Cl)c1)NCc1ccco1,1.45%
9,COc1ccc(NC(=O)/C(C#N)=C\c2cc(OC)c(OCc3ccc(C(=O)O)cc3)cc2Br)cc1,2.86%
10,CCCS(=O)(=O)N1CCC(CCOc2ccccc2)(C(=O)OCC)CC1,6.41%
11,CC1CN(CCCOc2ccccc2-c2ccccc2)CC(C)O1 (stereo unspecified),24.5% (active)
12,COC(=O)C1=C(Nc2ccc(C)cc2)C=C(C)C(C(=O)OC)C1c1ccc(F)cc1 (stereo unspecified),32.6% (active)
13,CC1CN(CCOc2ccccc2[N+](=O)[O-])CC(C)O1 (stereo unspecified),-1.43%
14,CCSC1=NCCN1S(=O)(=O)c1ccc(F)cc1,-1.87%
15,O=C(COc1nc2ccccc2nc1N1CCOCC1)NCC(F)(F)F,3.34%
16,COCCNC(=O)c1onc(CSc2cccc(C)c2)c1C(=O)O,9.11%
17,C=CCOC(=O)C1=C(C)OC(N)=C(C#N)C1c1ccc(F)cc1 (stereo unspecified),-1.17%
18,CC(=O)N1CCN(S(=O)(=O)c2cccc(C(=O)NC3CCC(C)CC3)c2)CC1 (stereo unspecified),1.65%
19,CCCC(=O)Nc1nc2ccc(NC(=O)c3c(F)c(F)c(OC)c(F)c3F)cc2s1,33.9% (active)
20,Nc1nonc1-c1nc2ccccc2n1CCC(=O)O,2.11%
21,COc1ccc(C2Nc3ccccc3C(=O)N2c2ccc(F)cc2)cc1Cn1nnc2ccccc21 (stereo unspecified),-0.97%
22,Cc1ccc(C(=O)N/C(=C/c2ccc(-c3cccc([N+](=O)[O-])c3)o2)C(=O)NCCCN(C)C)cc1,27.8% (active)
23,COc1ccc(C2Nc3ccccc3C(=O)N2c2ccc(Cl)cc2)cc1Cn1cc([N+](=O)[O-])cn1 (stereo unspecified),3.97%
24,CCn1cc(C(=O)NCc2ccc3c(c2)OCO3)c2cc(OC)c(OC)cc2c1=O,1.79%

row,Structure (SMILES),inhibition
1,Cc1ccc(S(=O)(=O)/N=C(\N)c2ccc(F)cc2)cc1,-5.62%
2,COc1ccc(CN(C)C(=S)Nc2ccc(Cl)cc2Cl)cc1,3.26%
3,CCN1CCN(C(C(=O)NC2CCCC2)c2cc3c(cc2[N+](=O)[O-])OCO3)CC1 (stereo unspecified),-0.35%
4,CN(C)S(=O)(=O)c1cccc(NC(=O)COC(=O)c2cc(=O)[nH]c(=O)[nH]2)c1,0.75%
5,COc1ccc(-c2cc(C(=O)n3cnc4ccccc43)c3ccccc3n2)cc1,26.2% (active)
6,O=C(NCc1ccncc1)NC12CC3CC(CC(C3)C1)C2,-6.14%
7,CC(=O)Oc1ccccc1C1=NN(C(C)=O)C(c2ccccc2)C1 (stereo unspecified),1.31%
8,COCCNC(=O)COc1ccc(C)c(C)c1,-3.6%
9,Cc1ncc([N+](=O)[O-])n1CCOC(=O)c1ccc(Br)cc1,-0.91%
10,Cc1cccc2cc(CN(Cc3cccs3)C(c3nnnn3C3CCCC3)C(C)C)c(=O)[nH]c12 (stereo unspecified),14.5%
11,CCCCCCC(=O)Nc1nc(C)c(-c2csc(Nc3cccc(OC)c3)n2)s1,28.2% (active)
12,Cc1cc(C)nc(SC2CCCCC2NS(=O)(=O)c2ccc(Cl)cc2)n1 (stereo unspecified),4.03%
13,Cc1ccc(-n2nc3c(c2NC(=O)CCC2CCCCC2)CS(=O)C3)cc1 (stereo unspecified),8.28%
14,CC(C)C(=O)Nc1oc(-c2ccccc2)cc1C#N,3.99%
15,Cc1ccc(C(=O)NC(=S)Nc2ccc(N3CCOCC3)cc2)cc1,-3.91%
16,COc1ccc(C(c2nnnn2C2CCCCC2)N2CCN(c3ccccc3F)CC2)cc1 (stereo unspecified),23.3% (active)
17,O=C(O)/C=C/c1cn(-c2ccccc2)nc1-c1cccs1,3.05%
18,COc1ccc(C(CCNCc2ccccc2F)c2ccc(F)cc2)cc1 (stereo unspecified),9.35%
19,CC(Oc1ccc(Br)cc1Br)C(=O)NC1CCCC1 (stereo unspecified),7.12%
20,Cc1ccc(C(=O)N/C(=C/c2cccs2)C(=O)N2CCCCC2)cc1,0.27%
21,CC(Oc1ccc2ccccc2c1)C(=O)NNC(=S)NC(=O)c1ccco1 (stereo unspecified),21.9% (active)
22,O=C(O)/C(=C/c1cccnc1)NC(=O)c1ccccc1,-1.58%
23,O=C(CSc1nnnn1-c1ccc2c(c1)CCC2)Nc1ccc2c(c1)OCCO2,6.81%
24,COC(=O)C1=C(Nc2ccc(OC)cc2)C=C(C)C(C(=O)OC)C1c1ccc(C)cc1 (stereo unspecified),14.2%

row,Structure (SMILES),inhibition
1,COc1ccccc1N1CCN(C(=O)CN(Cc2ccc(Cl)cc2)S(C)(=O)=O)CC1,20.4% (active)
2,CCCS(=O)(=O)N1CCCC(C(=O)N2CCN(c3ccccc3)CC2)C1 (stereo unspecified),0.57%
3,Cc1ccc2nc(-c3ccc(NC(=O)c4cccnc4)cc3)oc2c1,-0.59%
4,COc1ccc(-c2[nH]nc(-c3ccccc3)c2-c2nc3ccccc3[nH]2)cc1,20.3% (active)
5,COC(=O)C(C(=O)Nc1cccc(Cl)c1C)C1CCCC1 (stereo unspecified),5.62%
6,COc1cc(OC)nc(S(C)(=O)=O)n1,-1.87%
7,Cc1cccc(NC(=S)Nc2ccc(Br)cc2)c1,3.74%
8,CC[C@H](C)[C@@H](C(=O)N1CCNCC1)n1cc([C@@H](N)Cc2ccc(O)cc2)nn1,4.22%
9,CCc1ccc(OCC(=O)OCC(=O)c2c(N)n(C)c(=O)n(C)c2=O)cc1,-0.61%
10,CCCOc1ccccc1C1CC(=O)Nc2cc3c(cc21)OCO3 (stereo unspecified),8.29%
11,Cc1c(CN2CCCC(C(=O)c3cccc(Cl)c3)C2)c(=O)n(-c2ccccc2)n1C (stereo unspecified),-2.25%
12,COc1ccc2c(c1)C(C)=CC(C)(C)N2C(=O)Nc1ccccc1,13.7%
13,COc1ccc(CS(=O)/C(Cl)=C(/Cl)C(=O)Nc2ccc(OC)nc2)cc1 (stereo unspecified),11.2%
14,CCC1(CC)Cc2ccccc2-c2nc3ccccc3c(=O)n21,12.8%
15,O=C(Nc1ccncc1)c1cc(-c2ccccn2)nc2ccc(Br)cc12,-2.88%
16,COC(=O)c1ccc(NC(=S)NN2CCOCC2)cc1,4.27%
17,O=C(/C=C/c1ccccc1)Nc1nnc(SCC(=O)c2ccc3ccccc3c2)s1,-1.51%
18,COc1ccc(OC)c(NC(=O)CSc2nc3cccnc3n2C)c1,10.8%
19,Cc1cc(C)c2c(-n3cccc3)c(NC(=O)OCc3ccccc3)sc2n1,36.9% (active)
20,Cc1ccc(-n2c(SCC(=O)Nc3ncc(Cl)cc3Cl)nc3ccccc32)cc1,-2.49%
21,C/C(=N\Nc1ncc(Cl)cc1Cl)c1cccs1,4.59%
22,Cc1cc2c(c(=O)n1C)C(C(C)C)C(C#N)=C(N)O2 (stereo unspecified),9.44%
23,Cc1ccc(C)c(NC(=S)NCC(c2cccnc2)N2CCOCC2)c1 (stereo unspecified),0.28%
24,COC(=O)c1c(NC(=O)COC(=O)[C@@H](NS(=O)(=O)c2ccccc2)C(C)C)sc2c1CCC2,10.2%

row,Structure (SMILES),inhibition
1,CCCn1c(C(O)c2cc(OC)ccc2OC)nc2ccccc21 (stereo unspecified),6.38%
2,O=C(NCCCN1CCOCC1)c1ccccc1NS(=O)(=O)c1ccc(Br)cc1,11.9%
3,Cc1cc(C)c(NC(=O)C[N+](C)(C)CC(O)COc2cccc3ccccc23)c(C)c1 (stereo unspecified),-12.8%
4,O=C(O)CCC(=O)Nc1nc2ccc([N+](=O)[O-])cc2s1,-1.24%
5,CCc1ccccc1NC(=O)CN(C)C(=O)COc1ccc(C)nc1[N+](=O)[O-],-0.59%
6,COc1ccc(C(=O)Nc2ccc(F)cc2F)cc1,6.11%
7,O=C(NCc1ccco1)c1nn2cccnc2c1Cl,1.08%
8,O=C(/C=C/c1ccco1)Nc1cccc(-c2nc3ccccc3[nH]2)c1,20.3% (active)
9,COc1ccc(C)cc1-n1nnnc1SCc1nc2ccccc2c(=O)[nH]1,-0.32%
10,CCOC1CCCCC1NS(=O)(=O)c1ccc(Cl)cc1 (stereo unspecified),21.4% (active)
11,O=C(NCCc1ccc2c(c1)OCCO2)c1cc2ccccc2o1,21.4% (active)
12,Cc1ccc(S(=O)(=O)N2CCOCC2)cc1C(=O)NC(=S)N(Cc1ccccc1)C(C)C,1.17%
13,Cc1cc(C(C)(C)C)oc1C(=O)N(CC(=O)NC1CCCC1)Cc1ccc(Cl)cc1,28.1% (active)
14,NNC(=O)c1cnn(-c2ccccc2)c1C(F)(F)F,3.72%
15,CCOC(=O)c1cn(Cc2cccc(C)c2)nn1,-0.81%
16,CCOC(=O)C1CCCN(C(=O)COc2ccc(N(C)S(=O)(=O)c3ccc(C)cc3)cc2)C1 (stereo unspecified),2%
17,CCCCCCCCn1c2c(c(=N)c3c1CCC3)CCCC2,81.5% (active)
18,CC1COc2ccccc2N1C(=O)c1cccnc1Cl (stereo unspecified),1.41%
19,C/C(=N\N)c1c(-c2ccccc2)c2cc(Br)ccc2[nH]c1=O,-0.69%
20,COc1ccc(N2CCN(CCCNC(=O)C3CCN(S(=O)(=O)N4CCOCC4)CC3)CC2)cc1,-2.61%
21,CCC(=O)c1ccc(N2CCN(C(=O)c3cc([N+](=O)[O-])ccc3F)CC2)c(F)c1,-2.39%
22,CCCOc1ccc(N/C=C/C(=O)C(C)(C)C)cc1,-0.02%
23,N=c1c2c(-c3ccccc3)c(-c3ccccc3)oc2ncn1Cc1ccco1,25.5% (active)
24,Fc1ccc(-c2nnc(CSc3nnc(-c4ccc5c(c4)OCO5)o3)o2)cc1,29.9% (active)
